Columns and labels:
[1] = (§1) Maximal plasma concentration in nude mice after 25 mg/kg oral dose; format: ADME, organism-based; parameters: dose 25 mg/kg, route oral; conditions: mouse
Procedure, shortened: (§2)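 Serum pharmacokinetics in nude mice or cynomolgus monkeys after oral (po) or iv dosing. Compounds were given as hydrochloride salts in 20% HPβCD unless otherwise noted. Other formulations were the hydrochloride salt in saline, the micronized free base in 20% HPβCD or corn oil (po) with saline for iv, or the hydrochloride salt in 0.4% methyl cellulose (po).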

[2] = In vivo antitumor efficacy in nude mice 0-24 hr after intravenous dose of 25 mg/kg expressed as Area under the curve; format: ADME, organism-based; parameters: time < 24 hr, dose 25 mg/kg, route intravenous; conditions: mouse; procedure, shortened: as §2
[3] = In vivo antitumor efficacy in nude mice 0-24 hr after peroral dose of 25 mg/kg expressed as Area under the curve; format: ADME, organism-based; parameters: time < 24 hr, dose 25 mg/kg, route oral; conditions: nude, mouse, po; procedure, shortened: as §2
[4] = test system: Mus musculus; experiment: In vivo antitumor efficacy after peroral dose of 25 mg/kg in mice expressed as duration for which compound was present above IC50; format: ADME, organism-based; parameters: dose 25 mg/kg, route oral; conditions: po; procedure, shortened: as §2
[5] = In vivo antitumor efficacy in cynomolgus monkeys by injecting a dose of 10 mg/kg, as HCl salt in saline solution, perorally and the total drug exposure was determined (0-8 hr); format: ADME, organism-based, Macaca fascicularis; parameters: time < 8 hr, dose 10 mg/kg, route oral; conditions: cynomolgus monkey, po; procedure, shortened: as §2
[6] = molecular target: geranylgeranyltransferase type-I (Rattus norvegicus, UniProt P53610+Q04631); experiment: Inhibition of rat Geranylgeranyl transferase (GGPT); format: protein-complex assay
[7] = test system: Cynomolgus monkey; experiment: In vivo antitumor efficacy after peroral dose of 10 mg/kg in cynomolgus monkeys expressed as duration for which compound was present above IC50; format: ADME, organism-based, Macaca fascicularis; parameters: dose 10 mg/kg, route oral; conditions: po; procedure, shortened: as §2
[8] = In vivo antitumor efficacy in nude mice by injecting a dose of 25 mg/kg iv and serum half-life was determined; format: ADME, organism-based; parameters: dose 25 mg/kg, route intravenous; conditions: mouse; procedure, shortened: as §2
[9] = In vivo antitumor efficacy expressed as maximum plasma concentration 0.4 hr after a peroral dose of 25 mg/kg in cynomolgus monkeys; format: ADME, organism-based, Macaca fascicularis; parameters: dose 25 mg/kg, route oral; conditions: cynomolgus monkey, po; procedure, shortened: as §2
[10] = Oral bioavailability in mouse (nude) (dose of 25 mg/kg); format: ADME, organism-based; conditions: in vivo; procedure, shortened: as §2
[11] = test system: Mus musculus; experiment: In vivo antitumor efficacy in nude mice by injecting a dose of 25 mg/kg, as HCl salt in saline solution, perorally and the total drug exposure was determined; format: ADME, organism-based; parameters: dose 25 mg/kg, route oral; conditions: po
[12] = test system: Cynomolgus monkey; experiment: In vivo antitumor efficacy in cynomolgus monkeys by injecting a dose of 10 mg/kg, as HCl salt in saline solution, perorally and the duration of action was reported; format: ADME, organism-based, Macaca fascicularis; parameters: dose 10 mg/kg, route oral; conditions: po
Procedure, shortened: (§3)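 Cynomolgus monkeys; hydrochloride salt in saline iv, or compound given po (as hydrochloride, as micronized free base in corn oil, or as hydrochloride in 0.4% methyl cellulose, depending on compound).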

[13] = In vivo antitumor efficacy in nude mice by injecting a dose of 25 mg/kg, as HCl salt in solution, iv and the serum half-life was determined; format: ADME, organism-based; parameters: dose 25 mg/kg, route intravenous; conditions: mouse
[14] = In vivo antitumor efficacy in cynomolgus monkeys by injecting a dose of 25 mg/kg, as HCl salt in saline solution, perorally and the total drug exposure was determined (0-8 hr); format: ADME, organism-based, Macaca fascicularis; parameters: time < 8 hr, dose 25 mg/kg, route oral; conditions: cynomolgus monkey, po; procedure, shortened: as §3
[15] = In vivo antitumor efficacy in nude mice by injecting a dose of 25 mg/kg, as HCl salt in solution, iv and the total drug exposure was determined. (0-24hr); format: ADME, organism-based; parameters: time < 24 hr, dose 25 mg/kg, route intravenous; conditions: mouse
[16] = In vivo antitumor efficacy in cynomolgus monkeys by injecting a dose of 25 mg/kg, as HCl salt in saline solution, perorally and the maximum drug concentration was determined; format: ADME, organism-based, Macaca fascicularis; parameters: dose 25 mg/kg, route oral; conditions: cynomolgus monkey, po; procedure, shortened: as §2
[17] = test system: Mus musculus; experiment: In vivo antitumor efficacy in nude mice by injecting a dose of 25 mg/kg, as HCl salt in solution, perorally and the total drug exposure was determined (0-24hr); format: ADME, organism-based; parameters: time < 24 hr, dose 25 mg/kg, route oral; conditions: po
[18] = In vivo antitumor efficacy in nude mice by injecting a dose of 25 mg/kg, as HCl salt in saline solution, iv and the total drug exposure was determined.; format: ADME, organism-based; parameters: dose 25 mg/kg, route intravenous; conditions: mouse
[19] = as §1; format: ADME, organism-based; parameters: dose 25 mg/kg, route oral; conditions: mouse; remark: listed apart in the source
[20] = In vivo antitumor efficacy in nude mice by injecting a dose of 25 mg/kg, as HCl salt in saline solution, iv and the serum half-life was determined; format: ADME, organism-based; parameters: dose 25 mg/kg, route intravenous; conditions: mouse
[21] = as §1; format: ADME, organism-based; parameters: dose 25 mg/kg, route oral; conditions: mouse; remark: listed apart in the source
[22] = Oral bioavailability in mouse (nude) (dose 25 mg/kg i.v.); format: ADME, organism-based; conditions: in vivo
[23] = In vivo antitumor efficacy in nude mice by injecting a dose of 25 mg/kg, as HCl salt in saline solution, perorally and the total drug exposure was determined (0-4 hr); format: ADME, organism-based; parameters: time < 4 hr, dose 25 mg/kg, route oral; conditions: mouse, po
[24] = molecular target: T1, Protein farnesyltransferase (Homo sapiens, UniProt P49354+P49356); experiment: In vitro inhibition of farnesyltransferase farnesylation of the H-ras oncogene; format: protein-complex assay
[25] = test system: Mus musculus; experiment: In vivo antitumor efficacy in nude mice by injecting a dose of 25 mg/kg, as HCl salt in saline solution, perorally and the duration of action was reported; format: ADME, organism-based; parameters: dose 25 mg/kg, route oral; conditions: po
[26] = molecular target: T1, Protein farnesyltransferase; experiment: Inhibition of Farnesyltransferase from Ras-CVLS or Ras-CVLL in Cos-7 monkey kidney cells; format: cell-based, Chlorocebus aethiops
[27] = In vivo antitumor efficacy in nude mice by injecting a dose of 25 mg/kg, as HCl salt in saline solution, iv and the total drug exposure was determined. (0-4 hr); format: ADME, organism-based; parameters: time < 4 hr, dose 25 mg/kg, route intravenous; conditions: mouse

With `O=C(Cc1cc[n+]([O-])cc1)N1CCN([C@@H]2c3ccc(Cl)cc3CCc3cc(Br)cnc32)CC1` as the molecule, how does the Cmax [1] read?
The Cmax was 25000 nM.

What about the AUC at 24 h [2] of the same molecule?
Its AUC at 24 h is 27100 ng·h/mL.

And the AUC at 24 h [3]?
The AUC at 24 h was 31900 ng·h/mL.

And the “Time above IC50” value [4]?
Its value is 7 h.

What about the AUC at 8 h [5] of the same molecule?
Its AUC at 8 h is 9100 ng·h/mL.

And the IC50 [6]?
The IC50 was > 38000 nM.

What about the “Time above IC50” value [7] of the same molecule?
Its value is 12 h.

And the half-life [8]?
The half-life was 1.18 h.

What about the Cmax [9] of the same molecule?
The Cmax was 1800 nM.

What about the bioavailability [10] of the same molecule?
The bioavailability was 100%.

Which AUC [11] does the source give for `CN1CCC(CC(=O)N2CCN(C3c4ccc(Cl)cc4CCc4cc(Br)cnc43)CC2)CC1` (configuration not stated) here?
The AUC was 39 uh ml-1.

And the “Time above IC50” value [12]?
Its value is 72 h.

And the half-life [13]?
The half-life was 8.3 h.

And the AUC at 8 h [14]?
Its AUC at 8 h is 37200 ng·h/mL.

What about the AUC at 24 h [15] of the same molecule?
Its AUC at 24 h is 40600 ng·h/mL.

What about the Cmax [16] of the same molecule?
The Cmax was 1500 nM.

And the AUC [17]?
The AUC was 18.4 uh ml-1.

And the AUC [18]?
The AUC was 32900 ng·h/mL.

And the IC50 [6]?
The IC50 was > 38000 nM.

And the Cmax [19]?
The Cmax was 4000 nM.

What about the half-life [20] of the same molecule?
Its half-life is 8.5 h.

What about the Cmax [21] of the same molecule?
Its Cmax is 30000 nM.

What about the bioavailability [22] of the same molecule?
The bioavailability was 100%.

What about the bioavailability [10] of the same molecule?
The bioavailability was 45%.

With `CN1CCC(CC(=O)N2CCN(C3c4ccc(Cl)cc4CCc4cccnc43)CC2)CC1` (configuration not stated) as the molecule, how does the AUC at 4 h [23] read?
The AUC at 4 h was 1300 ng·h/mL.

What about the IC50 [24] of the same molecule?
The IC50 was 1400 nM.

What about the “Time above IC50” value [25] of the same molecule?
Its value is 4 h.

What about the IC50 [26] of the same molecule?
The IC50 was 930 nM.

And the AUC at 4 h [27]?
Its AUC at 4 h is 4100 ng·h/mL.

What about the half-life [20] of the same molecule?
Its half-life is > 1 h.

And the Cmax [21]?
Its Cmax is 1400 nM.

And the bioavailability [10]?
Its bioavailability is 32%.

Reference: ChEMBL document CHEMBL1131493, “Inhibitors of farnesyl protein transferase. 4-Amido, 4-carbamoyl, and 4-carboxamido derivatives of 1-(8-chloro-6,11-dihydro-5H-benzo[5,6]- cyclohepta[1,2-b]pyridin-11-yl)piperazine and 1-(3-bromo-8-chloro-6,11- dihydro-5H-benzo[5,6]cyclohepta[1,2-b]pyridin-11-yl)piperazine” (J Med Chem, 1998)
